To fix the notation:
B1: tRNA (parent)
chain: GUUCCGUUGGCGUAAUGGUAACGCGUCUCCCUCCUAAGGAGAAGACUGCGGGUUCGAGUCCCGUACGGAACG

The results in this text go back to the RNAGym collection of RNA variant scans (doi:10.1126/science.aae0568).

This sample holds only a part of the variants without activity. Where only a bound is given, the exact number is not on record here.

The variants in the data set derive from B1. As to the kind of experiment: yeast fitness relative to wild type (ratio to wild type); higher = fitter; tRNA-Arg(CCU), competitive growth, 37 C, YPD. The essentials:
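Changes in genotype frequencies gave Darwinian fitness relative to wild type. Frequencies were read by 100-nucleotide paired-end sequencing of gene amplicons before and after pooled Saccharomyces cerevisiae strains, carrying tRNA-Arg(CCU) gene variants at the native locus, were competed in YPD at 37°C for 24 hours in six replicates. A genotype was kept only with ≥ 100 starting reads, and estimates < 0.5 were set to 0.5.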
Take GUUUCGUUCGCGUAAUGGUAACGCGUCUCCCUCCUAAGGAGAAGACUGCGGGUUCGAGUCCCGUACGGCACG [C4U G9C A69C]: the yeast fitness came out at 0.594.

GUUUCAUUGGCGUAAUGGUAACGCGUCUCCCUCCUAAGGAGAAGACUGCGGGUUCGAGUCCCGUACGGAACG [C4U G6A]: the yeast fitness was 0.901.

Consider GUUUCGUUGGCGUAAUGGUAACGCGUCUCCUUCCUACGGAGAAGACUGCGGGUUCGAGUCCCGUACGGAACG [C4U C31U A37C], for which the yeast fitness is 0.532.

In the case of GUUUCGUUGGCGUAAUGGUAACGCGUCUCACUCCUAAGGAGAAGACUGCGGGUUCGAGUCCUGUACGGAACG [C4U C30A C62U], the yeast fitness worked out at 0.792.

For the variant GUUUCGUUGGCGUAAUGGUAACGCGUCUCCCUUCUAAGGAGAAGACUGCCGGUUCGAGUCCCGUACGGAACG [C4U C33U G50C], the yeast fitness is ≤ 0.5.

As to GUUUCGUUGGCGUAAUGGUAACGGGACGCCCACCUAAGGAGAAGACUGCGGGUUCGAGUCCCGUACGGAACG [C4U C24G U26A U28G U32A], the yeast fitness is ≤ 0.5.

GUUUCGUUGGCGUAAUGGUAACGCGUCUCCCUCCUAAGGAGAAGAGUGCGGGUUCGAGUCCCCUAAGGAACG [C4U C46G G63C C66A]: the yeast fitness was ≤ 0.5.

For GUUUCGUUGGCGUAAUGGUAACGUGUAUCCCUCCUAAGGAGAAGACUGCGGGUUCGAGUGCCGUACCGAACG [C4U C24U C27A C60G G67C], the yeast fitness is ≤ 0.5.

As for GUUUCGUUGGCGUAAUGGUAACGAGACUCCCUCCUAAGGAGAAGACUGCGGGUUCGAGUCCCGUACGGAACG [C4U C24A U26A], the yeast fitness was ≤ 0.5.

In the case of GUUUCGUUGGCGUAAUGGUAACGUGUCUCCCUCCUCAGGAGAAGACUGCGGGUUCGAGUCGCGUACGGAACG [C4U C24U A36C C61G], the yeast fitness is ≤ 0.5.

For the variant GUUUCGUUGGCGUAAUGGUAACGCGUCUCACUCCUAAGGAGAAGACUGCGGGUUCGAGUCCCAUACGGAACG [C4U C30A G63A], the yeast fitness was found to be 0.828.

As to GUUUCGUUGGCGUAAUGGUAACGCGUCUCGCUCCUUAGGAGAAGACUGCGGGUUUGAGUCCCGUACGGAACG [C4U C30G A36U C55U], the yeast fitness is ≤ 0.5.

Regarding GUUUCGUUGGCGUAAUGGUAACGCGUCUACCUCCUAAGGAGAAGACUGCGGGUUCGAGUCCCGUACGGAACG [C4U C29A], the yeast fitness turned out to be 0.691.

As to GUUUCAUUGGCGUAAUGGUAACGCGUCUCCCUCCUAAGGAGAAGAGUGCGGGUUCGAGUCCCGUACGGAACG [C4U G6A C46G], the yeast fitness was determined as 0.623.

As for GUUUCGUUAGCGUAAUGGUAAGGCGUCUCCCUCCUAAGGAGUAGACUGCGGGUUCAAGUCCCGUACGGAACG [C4U G9A C22G A42U G56A], the yeast fitness is ≤ 0.5.

As for GUUUCAUUGGCGUAAUGGUAACGCGUCUCCCUCAUAAGGAGAAGACUGCGGGUUCGAGUCCCGUACGGACCG [C4U G6A C34A A70C], the yeast fitness was ≤ 0.5.

With GUUUCGUUGACGUAAUGGUAACGCGUCUCCCUCCUAAGGAGAUGACUGCGGGUUGAAGUCCCGUACGGAACG [C4U G10A A43U C55G G56A], the yeast fitness is ≤ 0.5.

Take GUUUCGUUGGCGUAAUGGUAACGAGUCUCCCUCCUAAGGAGAAGACUGCGGGUUCGAGUCCUGUACGGUACG [C4U C24A C62U A69U]: the yeast fitness was ≤ 0.5.

On to GUUUCGUUAGCGUAAUGGUAACGCGUCUCCCUCCUAAGGAGAAGACUGCGGGUUCGAGUCGCGUACGGAACG [C4U G9A C61G], for which the yeast fitness was 0.566.

For the variant GUUUCGUUGGCGUAAUGGUAACGAGUCUCCCUCCUAAGGAGAAGACUGCGGGUUCGAGGCCUGUACGGAGCG [C4U C24A U59G C62U A70G], the yeast fitness is ≤ 0.5.

For GUUUCGUUGGCGUAAUGGUAACGUGUCUCCCUCCUAAGGAGAAGACUGCGGGUACGAGUCCCGUACGGAACG [C4U C24U U54A], the yeast fitness was ≤ 0.5.

For GUUUCGUUGGCGUAAUGGUAACGCGUUUCCCUCCUAAGGAGAAGACUGCGGGUACGAGUCCCGUACGGAACG [C4U C27U U54A], the yeast fitness is ≤ 0.5.

For the variant GUUUCGUUGGCGUAAUGGUAACGCGUCUCCCUACUAAGGAGAAGACUCCGGGUUCGAGUCCCGUACGGAACG [C4U C33A G48C], the yeast fitness is ≤ 0.5.

In the case of GUUUCGUUGGCGUAAUGGUAACGCGUCUCGCUCCUUAGGAGAAGACUGCGGGUUCGAGUCCCGUAAGGAACG [C4U C30G A36U C66A], the yeast fitness was ≤ 0.5.

On to GUUUCGUUGGCGUAAUGGUAACGGGACGCCCUCCUAAGGAGAAGACUGCGGGUUCGAGUCCCGUUCGGAACG [C4U C24G U26A U28G A65U], for which the yeast fitness is ≤ 0.5.

With GUUUCGUUGGCGUAAUGGUAACGCGUCUCCGUCCUAAGGAGAAGACUGCGGGUUUGAGUCCCGUACGGAACG [C4U C31G C55U], the yeast fitness amounted to 0.579.

GUUUCGUUGGCGUAAUGGUAACGAGUCUCCCUCCUAAGGAGAAGACUGCGGGUUCGGGUCCCGUACGCAACG [C4U C24A A57G G68C]: the yeast fitness is ≤ 0.5.

In the case of GUUUCAUUGGCGCAAUGGUAACGCGUCCCCCUCCUAAGGAGAAGACUGCGGGUUCGAGUCCCGUACGGAACG [C4U G6A U13C U28C], the yeast fitness was 0.616.

On to GUUUCGUUCGCGUAAUGGUAACGCGUCUGCCUCGUAAGGAGAAGACUGCGGGUUCGAGUGCCGUACGGAACG [C4U G9C C29G C34G C60G], for which the yeast fitness is ≤ 0.5.

Take GUUUCGUUGGCGUAAUGGUAACGCGUAUCCCUCCUAAGGAGAAGACUGCGCGUUCGAGUCCCGUACGGAACG [C4U C27A G51C]: the yeast fitness was 0.562.

Take GUUUCGUUGGCGUAAUGGUAACGCGUCUCCGUCCUAAGGAGAAGAUUGCGGGUUCGAGUCCCGUACGGAACG [C4U C31G C46U]: the yeast fitness was found to be 0.921.

Take GUUUCGUUGGCGUAAUGGUAACGCGUCUUCAUCCUAAGGAGAAGACUGCGGGUUUGCGUCCCGUACGGAACG [C4U C29U C31A C55U A57C]: the yeast fitness was ≤ 0.5.

On to GUUUCGUUGACGUACUGGUAACGCGUCUCCCUCCUAAGGAGAAGACUGCGGGUUCGCGUCCCGUAGGGAACG [C4U G10A A15C A57C C66G], for which the yeast fitness was ≤ 0.5.

In the case of GUUUCAUUAGCGCAAUGGUAACGCGUCCCCCUCCUAAGGAGAAGACUGCGGGUUCGAGUCCCGUACGGAACG [C4U G6A G9A U13C U28C], the yeast fitness was ≤ 0.5.

GUUUCGUUAGCGUAAUGGUAACGGGUCUCCCUCCUACGGAGAAGACUGCGGGUUCGUGUCCCGUACGGAACG [C4U G9A C24G A37C A57U]: the yeast fitness was found to be 0.543.

With GUUUCGUUAGCGUAAUGGUAACGCGUCUCCCUCCUAAGGAGAAGACUGUAGGUUCGAGUCCCGUACGGAACG [C4U G9A C49U G50A], the yeast fitness was found to be 0.644.

Take GUUUCAUUGGCGUAAUGGUAACGCGUCUCCCUCCUAAGGGGAGGACUGUGGGUUCGAGUCCCGUACGGAACG [C4U G6A A40G A43G C49U]: the yeast fitness was ≤ 0.5.

As for GUUUCGUUGACGUUAUGGUAACGCGUCUCCCUCCUAAGGAGAAGAUUGCGGGUUCGAGUCCCGUACGGAACG [C4U G10A A14U C46U], the yeast fitness is ≤ 0.5.
